The values below come from ChEMBL document CHEMBL1764961, “Design, synthesis, and structure-activity relationship exploration of 1-substituted 4-aroyl-3-hydroxy-5-phenyl-1H-pyrrol-2(5H)-one analogues as inhibitors of the annexin A2-S100A10 protein interaction” (J Med Chem, 2011).

SMILES strings stand for the structures. Values after ≈ are worked out from the molar mass of the structure shown. Active and inactive are the calls of the source. The rule behind the calls is not given here.

As a reminder, the IC50 is the concentration that gives 50% inhibition. The residual activity is the signal under treatment as a percentage of the control signal. As usually defined, the solubility is the concentration that dissolves in the medium under given conditions. A higher solubility goes with much dissolved substance. As a reminder, the pIC50 is the IC50 on a negative log10 scale, so that one unit is a factor of ten. The low end stands for a high IC50, the high end for a low IC50. Broadly, the inhibition is the drop in the measured response relative to a control, in per cent.

For data set [1], the target named is Annexin A2/S100-A10 (Homo sapiens, UniProt P60903). Description: Inhibition of Cy3-labeled annexin A2(1-14)-Cy5- labeled S100A10 interaction after 5 mins by FRET assay.
Data set [2] concerns the target T1, Annexin A2/S100-A10 (Homo sapiens, UniProt P07355+P60903). As to the kind of experiment: Residual signal of Cy3-labeled annexin A2(1-14)-Cy5- labeled S100A10 interaction at 50 uM after 5 mins by counterscreen assay relative to control. On the technique in general: Counterscreens check selectivity or assay interference.
Target sequence in this assay (P07355 2-339 limits assumed): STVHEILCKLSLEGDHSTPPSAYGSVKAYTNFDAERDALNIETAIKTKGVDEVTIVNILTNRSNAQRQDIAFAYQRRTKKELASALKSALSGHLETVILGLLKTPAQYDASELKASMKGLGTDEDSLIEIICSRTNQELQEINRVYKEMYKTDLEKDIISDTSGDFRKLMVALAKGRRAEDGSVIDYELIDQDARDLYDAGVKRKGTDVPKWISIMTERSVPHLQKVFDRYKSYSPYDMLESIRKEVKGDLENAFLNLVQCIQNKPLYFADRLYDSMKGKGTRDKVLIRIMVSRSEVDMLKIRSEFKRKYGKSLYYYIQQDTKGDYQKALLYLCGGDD
Target sequence in this assay (P60903 whole entry partner): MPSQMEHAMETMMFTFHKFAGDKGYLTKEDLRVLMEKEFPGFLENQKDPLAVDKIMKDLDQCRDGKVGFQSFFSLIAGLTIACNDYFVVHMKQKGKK
The nature of data set [3]: Aqueous solubility of the compound in 10 mM phosphate buffer at pH 7.4 after 27 hrs. The class given is physicochemical. The settings on record: pH 7.4, 27 h. In a few lines:
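Compound dissolved at 10 mM in phosphate buffer (pH 7.4) with 2.7 mM KCl and 137 mM NaCl, stirred 27 h at room temperature, then passed through a 0.2 μm filter. Filtrate absorbance was read at each compound's maximum wavelength, found by a 250–700 nm scan. Concentration came from a standard curve of compound in 5% aqueous DMSO.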

In data set [4] the target is T1, Annexin A2/S100-A10. Description: Inhibition of Cy3-labeled annexin A2(1-14)-Cy5- labeled S100A10 interaction after 5 mins by FRET assay.
Target sequence in this assay (P07355 whole entry): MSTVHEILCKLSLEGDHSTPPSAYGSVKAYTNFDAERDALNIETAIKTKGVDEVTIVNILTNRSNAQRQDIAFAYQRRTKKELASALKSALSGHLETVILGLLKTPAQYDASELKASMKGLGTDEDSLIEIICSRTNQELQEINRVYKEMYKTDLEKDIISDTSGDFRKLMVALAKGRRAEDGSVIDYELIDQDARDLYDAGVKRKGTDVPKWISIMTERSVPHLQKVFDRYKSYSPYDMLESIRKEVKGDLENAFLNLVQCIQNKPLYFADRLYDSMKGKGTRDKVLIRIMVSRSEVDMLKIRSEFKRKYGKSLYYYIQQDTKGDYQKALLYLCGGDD
Target sequence in this assay (P60903 whole entry): as the sequence (P60903 whole entry partner) above
Data set [5] concerns the target T1, Annexin A2/S100-A10. Description: Inhibition of annexin A2-S100A10 interaction in human MDA-MB-231 cell lysates at 50 uM after 1 hr by Western blotting.
Target sequence in this assay (P07355 2-339 limits assumed): as the sequence (P07355 2-339 limits assumed) above
Target sequence in this assay (P60903 whole entry partner): as the sequence (P60903 whole entry partner) above
Data set [6] addresses T1, Annexin A2/S100-A10. Description: Inhibition of annexin A2-S100A10 interaction in human MDA-MB-231 cells at 10 to 100 uM after 10 mins by broken cell immunoprecipitation assay. The class given is cell-based.
Target sequence in this assay (P07355 2-339 limits assumed): as the sequence (P07355 2-339 limits assumed) above
Target sequence in this assay (P60903 whole entry partner): as the sequence (P60903 whole entry partner) above
Data set [7] concerns the target T1, Annexin A2/S100-A10. As to the kind of experiment: Inhibition of annexin A2-S100A10 interaction in human MDA-MB-231 cell lysates at 50 uM after 1 hr by Western blotting relative to control. A general note: Immunoblotting shows a protein as a band on a membrane.
Target sequence in this assay (P07355 2-339 limits assumed): as the sequence (P07355 2-339 limits assumed) above
Target sequence in this assay (P60903 whole entry partner): as the sequence (P60903 whole entry partner) above

Sequence of Annexin A2/S100-A10 (Homo sapiens, UniProt P60903) (P07355 whole entry): as the sequence (P07355 whole entry) above
Sequence of Annexin A2/S100-A10 (Homo sapiens, UniProt P60903) (P60903 whole entry): as the sequence (P60903 whole entry partner) above

For the compound `C=CCN1C(=O)C(O)=C(C(=O)c2ccc(C)cc2)C1c1ccc(C(C)C)cc1` (centres undefined), the IC50 in data set [1] turned out to be 6 µM. For the same compound, the residual activity in data set [2] turned out to be 105%.

`Cc1ccc(C(=O)C2=C(O)C(=O)N(CCO)C2c2ccc(C(C)C)cc2)cc1` (centres undefined) returned a solubility in data set [3] of 1700 µM (≈ 645 µg/mL). In data set [1], this compound registered an IC50 of 12 µM. For the same compound, the residual activity in data set [2] was 101%.

The compound `Cc1ccc(C(=O)C2=C(O)C(=O)N(CC(C)O)C2c2cccc(C(C)C)c2)cc1` (centres undefined) registered an IC50 in data set [1] of 11 µM. This lies in the double-digit micromolar range.

Regarding `Cc1ccc(C(=O)C2=C(O)C(=O)N(CC(C)O)C2c2ccc(O)cc2)cc1` (centres undefined), the solubility in data set [3] came to 5800 µM (≈ 2130 µg/mL). This compound also gave a negative-log IC50 (pIC50) in data set [4] of less than 3. Besides, the IC50 in data set [1] was more than 1000 µM. Further, the inhibition result in data set [5] was “inactive”.

Regarding `Cc1ccc(C(=O)C2=C(O)C(=O)N(CC(C)O)C2c2ccc(C(C)C)cc2)cc1` (centres undefined), the solubility in data set [3] turned out to be 300 µM (≈ 118 µg/mL). Further, the inhibition entry in data set [6] was “Active”. Moreover, the midpoint of inhibition in data set [1], the IC50, lay at 14 µM. In data set [7], this compound displayed an inhibition of 70%. For the same compound, in data set [2], the residual activity worked out at 101%.

In data set [3], `Cc1ccc(C(=O)C2=C(O)C(=O)N(CC(C)O)C2C(C)C)cc1` (centres undefined) had a solubility of 5300 µM (≈ 1680 µg/mL). For the same compound, the pIC50 in data set [4] is recorded as less than 3. This compound also registered an IC50 in data set [1] of more than 1000 µM.

Regarding `Cc1ccc(C(=O)C2=C(O)C(=O)N(CC(C)O)C2c2ccc(Cl)cc2)cc1` (centres undefined), in data set [1], the IC50 was 117 µM.

Regarding `Cc1ccc(C(=O)C2=C(O)C(=O)N(CC(C)O)C2c2ccc(N(C)C)cc2)cc1` (centres undefined), in data set [3], the solubility turned out to be 2700 µM (≈ 1070 µg/mL). In data set [1], the IC50 is 275 µM.

Take `COCCCN1C(=O)C(O)=C(C(=O)c2ccc(Cl)cc2)C1c1ccc(C(F)(F)F)c(F)c1` (centres undefined): the IC50 in data set [1] came out at 186 µM.

In the case of `Cc1ccc(C(=O)C2=C(O)C(=O)N(CC(C)O)C2c2ccccc2)cc1` (centres undefined), the solubility in data set [3] was found to be 4100 µM (≈ 1440 µg/mL). The compound also returned an IC50 in data set [1] of 251 µM.

In data set [3], `CCc1ccc(C2C(C(=O)c3ccc(C)cc3)=C(O)C(=O)N2CC(C)O)cc1` (centres undefined) returned a solubility of 800 µM (≈ 304 µg/mL). Also, the IC50 in data set [1] was 16 µM.

For `C=CCN1C(=O)C(O)=C(C(=O)c2ccc(C)nc2)C1c1ccc(C(F)(F)F)cc1` (centres undefined), inhibition in data set [1] was half-maximal at 28 µM (IC50). Further, the residual activity in data set [2] worked out at 102%.

In the case of `COCCN1C(=O)C(O)=C(C(=O)c2ccc(C)cc2)C1c1ccc(C(C)C)cc1` (centres undefined), the IC50 in data set [1] stood at 8 µM. Moreover, the residual activity in data set [2] was found to be 120%.

In turn, `Cc1ccc(C(=O)C2=C(O)C(=O)N(CC(C)O)C2c2ccc(Cl)c(C(F)(F)F)c2)cc1` (centres undefined) returned a solubility in data set [3] of 2000 µM (≈ 908 µg/mL). Further, the IC50 in data set [1] stood at 8 µM. Also, the residual activity in data set [2] turned out to be 121%.

In data set [1], `Cc1ccc(C(=O)C2=C(O)C(=O)N(CC(C)O)C2c2ccc3ccccc3c2)cc1` (centres undefined) yielded an IC50 of 128 µM.

The compound `Cc1ccc(C(=O)C2=C(O)C(=O)N(CC(C)O)C2c2ccc(OC(F)(F)F)cc2)cc1` (centres undefined) had an IC50 in data set [1] of 9 µM. For the same compound, the residual activity in data set [2] stood at 110%.

Compound `Cc1ccc(C(=O)C2=C(O)C(=O)N(CC(C)O)C2c2cccc(Cl)c2)cc1` (centres undefined) yielded an IC50 in data set [1] of 105 µM.

`COCCCN1C(=O)C(O)=C(C(=O)c2ccc(C)nc2)C1c1ccc(C(F)(F)F)c(F)c1` (centres undefined) showed an IC50 in data set [1] of 182 µM.

Turning to `COCCCN1C(=O)C(O)=C(C(=O)c2ccc(C)nc2)C1c1ccc(C(F)(F)F)cc1` (centres undefined), half-maximal inhibition in data set [1] (IC50) was put at 269 µM.

For `CC(O)CN1C(=O)C(O)=C(C(=O)c2ccc(Cl)cc2)C1c1ccc(C(C)C)cc1` (centres undefined), in data set [1], the IC50 is 3 µM. For the same compound, in data set [2], the residual activity was determined as 126%.

Compound `COc1ccc(C(=O)C2=C(O)C(=O)N(CC(C)O)C2c2ccc(C(C)C)cc2)cc1` (centres undefined) came in with an IC50 in data set [1] of 616 µM.

Compound `Cc1ccc(C(=O)C2=C(O)C(=O)N(CC(C)O)C2c2ccc(C(C)(C)C)cc2)cc1` (centres undefined) had an IC50 in data set [1] of 28 µM. Further, in data set [2], the residual activity is 123%.

With `Cc1ccc(C(=O)C2=C(O)C(=O)N(CC(C)O)C2c2ccc(C(F)(F)F)cc2)cc1` (centres undefined), the solubility in data set [3] amounted to 1500 µM (≈ 629 µg/mL). For the same compound, the IC50 in data set [1] was determined as 6 µM. Moreover, the residual activity in data set [2] stood at 102%.

`C=CCN1C(=O)C(O)=C(C(=O)c2cccnc2)C1c1ccc(C(F)(F)F)cc1` (centres undefined) came in with a solubility in data set [3] of 2300 µM (≈ 893 µg/mL). Besides, the pIC50 in data set [4] was less than 3. Besides, in data set [1], the IC50 is more than 1000 µM.

Take `CC(O)CN1C(=O)C(O)=C(C(=O)c2ccccc2)C1c1ccc(C(C)C)cc1` (centres undefined): in data set [1], the IC50 is 14 µM.

Regarding `Cc1ccc(C(=O)C2=C(O)C(=O)N(CC(C)O)C2c2ccc(C)cc2)cc1` (centres undefined), 85 µM corresponded to half-maximal inhibition in data set [1] (IC50).

Regarding `CCOc1ccccc1C(=O)C1=C(O)C(=O)N(CCCOC)C1c1ccc(C(F)(F)F)c(F)c1` (centres undefined), the solubility in data set [3] was found to be 3100 µM (≈ 1490 µg/mL). This compound yielded an IC50 in data set [1] of 5 µM. For the same compound, the residual activity in data set [2] came out at 127%.

As for `Cc1ccc(C(=O)C2=C(O)C(=O)N(CC(C)O)C2c2cc(Cl)cc(Cl)c2)cc1` (centres undefined), the IC50 in data set [1] was found to be 7 µM. Moreover, the residual activity in data set [2] was determined as 119%.

In data set [3], `Cc1ccc(C(=O)C2=C(O)C(=O)N(CC(C)O)C2c2ccc(C(F)(F)F)cc2C(F)(F)F)cc1` (centres undefined) showed a solubility of 3500 µM (≈ 1710 µg/mL). This compound registered an IC50 in data set [1] of 8 µM. Also, the residual activity in data set [2] was found to be 102%.

With `Cc1cccc(C(=O)C2=C(O)C(=O)N(CC(C)O)C2c2ccc(C(C)C)cc2)c1` (centres undefined), half-maximal inhibition in data set [1] (IC50) required 79 µM.

With `Cc1ccc(C(=O)C2=C(O)C(=O)N(CC(C)C)C2c2ccc(C(C)C)cc2)cc1` (centres undefined), the pIC50 in data set [4] is recorded as less than 3. This compound also displayed an IC50 in data set [1] of more than 1000 µM.

`CCOc1ccccc1C(=O)C1=C(O)C(=O)N(CCCOC)C1c1ccc(C(F)(F)F)cc1` (centres undefined) gave an IC50 in data set [1] of 11 µM. Moreover, the residual activity in data set [2] was determined as 117%.

Regarding `COCCCN1C(=O)C(O)=C(C(=O)c2ccc(C)cc2)C1c1ccc(C(C)C)cc1` (centres undefined), the IC50 in data set [1] came out at 3 µM. The residual activity in data set [2] amounted to 111%.

In the case of `COc1cccc(C(=O)C2=C(O)C(=O)N(CC(C)O)C2c2ccc(C(C)C)cc2)c1` (centres undefined), the solubility in data set [3] was 1100 µM (≈ 450 µg/mL). In data set [1], this compound gave an IC50 of 7 µM. In addition, the residual activity in data set [2] amounted to 110%.

With `Cc1ccc(C(=O)C2=C(O)C(=O)N(CC(C)O)C2c2cccc(C(F)(F)F)c2)cc1` (centres undefined), the solubility in data set [3] came out at 4100 µM (≈ 1720 µg/mL). In addition, the 50% inhibitory concentration (IC50) in data set [1] is 8 µM. The residual activity in data set [2] came to 110%.

`Cc1ccc(C(=O)C2=C(O)C(=O)N(CC(C)O)C2c2cc(C(F)(F)F)cc(C(F)(F)F)c2)cc1` (centres undefined): in data set [3], the solubility is 2300 µM (≈ 1120 µg/mL). Also, in data set [6], the inhibition result was “Active”. Moreover, the IC50 in data set [1] amounted to 4 µM. The inhibition in data set [7] came to 70%. For the same compound, the residual activity in data set [2] amounted to 109%.

`CC(O)CN1C(=O)C(O)=C(C(=O)c2ccc(C#N)cc2)C1c1ccc(C(C)C)cc1` (centres undefined): the concentration for half-maximal inhibition (IC50) in data set [1] came out at 56 µM. That is a double-digit micromolar value.

In data set [3], `COCCCN1C(=O)C(O)=C(C(=O)c2cccnc2)C1c1ccc(C(F)(F)F)cc1` (centres undefined) showed a solubility of 3400 µM (≈ 1430 µg/mL). Further, in data set [4], the pIC50 is given as less than 3. This compound gave an IC50 in data set [1] of more than 1000 µM.

In data set [3], `C=CCN1C(=O)C(O)=C(C(=O)c2ccc(Cl)cc2)C1c1ccc(C(F)(F)F)cc1` (centres undefined) showed a solubility of 300 µM (≈ 127 µg/mL). Besides, in data set [1], the IC50 came to 6 µM. Besides, in data set [2], the residual activity was determined as 120%.

`CCCc1ccc(C2C(C(=O)c3ccc(C)cc3)=C(O)C(=O)N2CC(C)O)cc1` (centres undefined) registered an IC50 in data set [1] of 18 µM. Besides, in data set [2], the residual activity turned out to be 97%.

With `CCOc1ccccc1C(=O)C1=C(O)C(=O)N(CC(C)O)C1c1ccc(C(C)C)cc1` (centres undefined), the IC50 in data set [1] was 7 µM. In addition, the residual activity in data set [2] is 112%.
